Laboratory results from ChEMBL document CHEMBL1122647 (J Med Chem, 1984).

Key:
L1210 = test: Compound was evaluated for its cytotoxicity against the L1210 murine leukemia cell culture; format: functional; settings: Mus musculus, read-out: ID50 (the source's name)
Mus musculus [1] = test: In vivo antitumor activity was evaluated against L1210 leukemia implanted mice by measuring percent increase in life span after intraperitoneal administration of compound at 0.06 mg/kg; format: functional
Outline: (§1)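 Male B6D2F1J mice, five per group, were implanted ip with 10^5 L1210 cells on day 0. Treatment began on day 1. Drug was given ip in sterile water, twice daily on days 1-4 and 7-10, and as a single double-dose injection on days 5 and 6. Survival was recorded in days (range, and median treated/control), with % ILS derived from it. Body-weight change at 7 days was also recorded.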

Mus musculus [2] = test: In vivo antitumor activity was evaluated against L1210 leukemia implanted mice by measuring percent increase in life span after intraperitoneal administration of compound at 0.12 mg/kg; format: functional
Outline: (§2)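 Male B6D2F1J mice, five per group, were inoculated ip with 10^5 L1210 cells on day 0. Treatment began on day 1, given ip in sterile water twice daily on days 1-4 and 7-10, with a single double-dose injection on each of days 5 and 6. Read-outs were percent body weight change over 7 days, survival range in days, treated/control median survival, and percent increase in life span.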

Mus musculus [3] = test: In vivo antitumor activity was evaluated against L1210 leukemia implanted mice by measuring percent increase in life span after intraperitoneal administration of compound at 0.24 mg/kg; format: functional; outline: as §1
Mus musculus [4] = test: In vivo antitumor activity was evaluated against L1210 leukemia implanted mice by measuring T/C median after intraperitoneal administration of compound at 0.12 mg/kg; T/C median=14/8; format: functional; outline: as §2
Mus musculus [5] = test: In vivo antitumor activity was evaluated against L1210 leukemia implanted mice by measuring T/C median after intraperitoneal administration of compound at 0.24 mg/kg; T/C median=19/8; format: functional; outline: as §1
Mus musculus [6] = test: In vivo antitumor activity was evaluated against L1210 leukemia implanted mice by measuring 7-day weight change after intraperitoneal administration of compound at 0.06 mg/kg; format: functional
Outline: (§3)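 Groups of five male B6D2F1J mice were inoculated ip with 10^5 L1210 cells on day 0. Starting day 1, drug in sterile water was given ip bid on days 1-4 and 7-10, with a single double-dose injection on days 5 and 6. Percent body-weight change was recorded at day 7, along with survival range, median T/C and ILS.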

Mus musculus [7] = test: In vivo antitumor activity was evaluated against L1210 leukemia implanted mice by measuring 7-day weight change after intraperitoneal administration of compound at 0.12 mg/kg; format: functional; outline: as §2
Mus musculus [8] = test: In vivo antitumor activity was evaluated against L1210 leukemia implanted mice by measuring 7-day weight change after intraperitoneal administration of compound at 0.24 mg/kg; format: functional; outline: as §3
Mus musculus [9] = test: In vivo antitumor activity was evaluated against L1210 leukemia implanted mice by measuring number of survival days after intraperitoneal administration of compound at 0.06 mg/kg at a range of 11-13; format: functional; outline: as §1
Mus musculus [10] = test: In vivo antitumor activity was evaluated against L1210 leukemia implanted mice by measuring number of survival days after intraperitoneal administration of compound at 0.12 mg/kg at a range of 12-15; format: functional; outline: as §2
Mus musculus [11] = test: In vivo antitumor activity was evaluated against L1210 leukemia implanted mice by measuring number of survival days after intraperitoneal administration of compound at 0.24 mg/kg at a range of 12-20; format: functional; outline: as §1
[12] = molecular target: T1, Dihydrofolate reductase (Mus musculus) (UniProt P00375)
T1 sequence (whole entry): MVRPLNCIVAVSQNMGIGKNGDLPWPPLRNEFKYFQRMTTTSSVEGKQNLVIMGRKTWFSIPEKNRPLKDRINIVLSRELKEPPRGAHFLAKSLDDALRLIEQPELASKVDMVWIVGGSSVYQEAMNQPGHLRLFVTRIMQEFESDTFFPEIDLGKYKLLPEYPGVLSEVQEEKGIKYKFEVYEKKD

Mus musculus [13] = test: In vivo antitumor activity was evaluated against L1210 leukemia implanted mice by measuring percent increase in life span after intraperitoneal administration of compound at 12 mg/kg; format: functional; outline: as §1
Mus musculus [14] = test: In vivo antitumor activity was evaluated against L1210 leukemia implanted mice by measuring percent increase in life span after intraperitoneal administration of compound at 16 mg/kg; format: functional; outline: as §1
Mus musculus [15] = test: In vivo antitumor activity was evaluated against L1210 leukemia implanted mice by measuring percent increase in life span after intraperitoneal administration of compound at 8 mg/kg; format: functional; outline: as §1
Mus musculus [16] = test: In vivo antitumor activity was evaluated against L1210 leukemia implanted mice by measuring 7-day weight change after intraperitoneal administration of compound at 12 mg/kg; format: functional; outline: as §3
Mus musculus [17] = test: In vivo antitumor activity was evaluated against L1210 leukemia implanted mice by measuring T/C median after intraperitoneal administration of compound at 16 mg/kg; T/C median=15/8; format: functional; outline: as §1
Mus musculus [18] = test: In vivo antitumor activity was evaluated against L1210 leukemia implanted mice by measuring T/C median after intraperitoneal administration of compound at 8 mg/kg; T/C median=13/8; format: functional; outline: as §1
Mus musculus [19] = test: In vivo antitumor activity was evaluated against L1210 leukemia implanted mice by measuring number of survival days after intraperitoneal administration of compound at 16 mg/kg; at a range of 15-17; format: functional; outline: as §1
Mus musculus [20] = test: In vivo antitumor activity was evaluated against L1210 leukemia implanted mice by measuring number of survival days after intraperitoneal administration of compound at 8 mg/kg; at a range of 12-15; format: functional; outline: as §1
Mus musculus [21] = test: In vivo antitumor activity was evaluated against L1210 leukemia implanted mice by measuring T/C median after intraperitoneal administration of compound at 12 mg/kg; T/C median=13/8; format: functional; outline: as §1
Mus musculus [22] = test: In vivo antitumor activity was evaluated against L1210 leukemia implanted mice by measuring 7-day weight change after intraperitoneal administration of compound at 8 mg/kg; format: functional; outline: as §3
Mus musculus [23] = test: In vivo antitumor activity was evaluated against L1210 leukemia implanted mice by measuring 7-day weight change after intraperitoneal administration of compound at 16 mg/kg; format: functional; outline: as §3
Mus musculus [24] = test: In vivo antitumor activity was evaluated against L1210 leukemia implanted mice by measuring number of survival days after intraperitoneal administration of compound at 12 mg/kg; at a range of 13-15
Mus musculus [25] = test: In vivo antitumor activity was evaluated against L1210 leukemia implanted mice by measuring percent increase in life span after intraperitoneal administration of compound at 1 mg/kg; format: functional; outline: as §1
Mus musculus [26] = test: In vivo antitumor activity was evaluated against L1210 leukemia implanted mice by measuring percent increase in life span after intraperitoneal administration of compound at 0.5 mg/kg; format: functional; outline: as §1
Mus musculus [27] = test: In vivo antitumor activity was evaluated against L1210 leukemia implanted mice by measuring percent increase in life span after intraperitoneal administration of compound at 0.75 mg/kg; format: functional; outline: as §1
Mus musculus [28] = test: In vivo antitumor activity was evaluated against L1210 leukemia implanted mice by measuring T/C median after intraperitoneal administration of compound at 1 mg/kg; T/C median=21/9; format: functional; outline: as §1
Mus musculus [29] = test: In vivo antitumor activity was evaluated against L1210 leukemia implanted mice by measuring number of survival days after intraperitoneal administration of compound at 1 mg/kg; at a range of 3-22; format: functional; outline: as §1
Mus musculus [30] = test: In vivo antitumor activity was evaluated against L1210 leukemia implanted mice by measuring T/C median after intraperitoneal administration of compound at 0.5 mg/kg; T/C median=16/9; format: functional; outline: as §1
Mus musculus [31] = test: In vivo antitumor activity was evaluated against L1210 leukemia implanted mice by measuring 7-day weight change after intraperitoneal administration of compound at 0.5 mg/kg; format: functional; outline: as §3
Mus musculus [32] = test: In vivo antitumor activity was evaluated against L1210 leukemia implanted mice by measuring 7-day weight change after intraperitoneal administration of compound at 0.75 mg/kg; format: functional; outline: as §3
Mus musculus [33] = test: In vivo antitumor activity was evaluated against L1210 leukemia implanted mice by measuring number of survival days after intraperitoneal administration of compound at 0.5 mg/kg; at a range of 15-18; format: functional; outline: as §1
Mus musculus [34] = test: In vivo antitumor activity was evaluated against L1210 leukemia implanted mice by measuring number of survival days after intraperitoneal administration of compound at 0.75 mg/kg; at a range of 16-21; format: functional; outline: as §1
Mus musculus [35] = test: In vivo antitumor activity was evaluated against L1210 leukemia implanted mice by measuring 7-day weight change after intraperitoneal administration of compound at 1 mg/kg; format: functional; outline: as §3
Mus musculus [36] = test: In vivo antitumor activity was evaluated against L1210 leukemia implanted mice by measuring T/C median after intraperitoneal administration of compound at 0.75 mg/kg; T/C median=18/9; format: functional; outline: as §1

Nc1nc(N)c2nc(CNc3ccc(C(=O)N[C@@H](CCC(=O)O)C(=O)O)cc3)cnc2n1 [AMINOPTERIN]
IC50 (L1210): 3.1 nM | Activity (Mus musculus [1]): 50% | Activity (Mus musculus [2]): 75% | Activity (Mus musculus [3]): 138% | Survival days (Mus musculus [4]): 14 | Survival days (Mus musculus [5]): 19 | Weight change (Mus musculus [6]): 1% | Weight change (Mus musculus [7]): 3% | Weight change (Mus musculus [8]): -12% | Survival days (Mus musculus [9]): 11 | Survival days (Mus musculus [10]): 12 | Survival days (Mus musculus [11]): 12 | ID50 [12]: 40 nM

Nc1nc(N)c2nc(CNc3ccc(C(=O)NC(CS(=O)(=O)O)C(=O)O)cc3)cnc2n1 (stereo not given)
IC50 (L1210): 44 nM | Activity (Mus musculus [13]): 62% | Activity (Mus musculus [14]): 88% | Activity (Mus musculus [15]): 62% | Activity (Mus musculus [16]): 2% | Survival days (Mus musculus [17]): 15 | Survival days (Mus musculus [18]): 13 | Survival days (Mus musculus [19]): 17 | Survival days (Mus musculus [20]): 12 | Survival days (Mus musculus [21]): 13 | Weight change (Mus musculus [22]): 2% | Weight change (Mus musculus [23]): 0% | ID50 [12]: 65 nM | Survival days (Mus musculus [24]): 13

CN(Cc1cnc2nc(N)nc(N)c2n1)c1ccc(C(=O)N[C@@H](CCC(=O)O)C(=O)O)cc1 [METHOTREXATE]
IC50 (L1210): 12 nM | Activity (Mus musculus [25]): 133% | Activity (Mus musculus [26]): 78% | Activity (Mus musculus [27]): 100% | Survival days (Mus musculus [28]): 21 | Survival days (Mus musculus [29]): 3 | Survival days (Mus musculus [30]): 16 | Weight change (Mus musculus [31]): -1% | Weight change (Mus musculus [32]): -5% | Survival days (Mus musculus [33]): 15 | Survival days (Mus musculus [34]): 16 | Weight change (Mus musculus [35]): -8% | Survival days (Mus musculus [36]): 18
